Source: ChEMBL document CHEMBL1649529, “Identifying exposure targets for treatment of staphylococcal pneumonia with ceftobiprole” (Antimicrob Agents Chemother, 2009)
Converted amounts (≈) assume the structure as drawn.

What was measured:
[1] = AUC in plasma of healthy human at 500 mg, iv administered as 2-h infusion every 8 h
[2] = Drug level in epithelial lining fluid of healthy human at 500 mg, iv administered as 2-h infusion every 8 h after 6 hrs; conditions: read-out: Drug uptake
[3] = Drug level in plasma of healthy human at 500 mg, iv administered as 2-h infusion every 8 h after 6 hrs
Staphylococcus aureus [4] = assay: Antibacterial activity against hospital-acquired methicillin-resistant Staphylococcus aureus clinical isolates; format: functional
Procedure, shortened: (§1)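 MICs determined by CLSI dilution methodology for aerobically growing bacteria; the active drug, not the prodrug, was used for in vitro testing.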

Homo sapiens = assay: Volume of distribution in central compartment of healthy human at 500 mg, iv administered as 2-h infusion every 8 h; conditions: in vivo
[5] = Plasma protein binding in mouse; format: ADME, cell-free; conditions: read-out: PPB (converted)
[6] = Drug level in plasma of healthy human at 500 mg, iv administered as 2-h infusion every 8 h after 8 hrs
[7] = Drug level in epithelial lining fluid of healthy human at 500 mg, iv administered as 2-h infusion every 8 h after 2.5 hrs; conditions: read-out: Drug uptake
[8] = Drug level in epithelial lining fluid of healthy human at 500 mg, iv administered as 2-h infusion every 8 h after 4 hrs; conditions: read-out: Drug uptake
[9] = Drug level in plasma of healthy human at 500 mg, iv administered as 2-h infusion every 8 h after 2.5 hrs
Staphylococcus aureus [10] = assay: Antibacterial activity against community-acquired methicillin-resistant Staphylococcus aureus clinical isolates; format: functional
Procedure, shortened: as §1

[11] = Drug level in plasma of healthy human at 500 mg, iv administered as 2-h infusion every 8 h after 4 hrs
[12] = Fraction unbound in mouse plasma; format: ADME, cell-free
[13] = Clearance in healthy human at 500 mg, iv administered as 2-h infusion every 8 h; conditions: in vivo
[14] = Drug level in epithelial lining fluid of healthy human at 500 mg, iv administered as 2-h infusion every 8 h after 8 hrs; conditions: read-out: Drug uptake
[15] = Volume of distribution in epithelial lining fluid of healthy human at 500 mg, iv administered as 2-h infusion every 8 h; conditions: in vivo
[16] = AUC in epithelial lining fluid of mouse; format: ADME, tissue-based
Procedure, shortened: (§2)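 Neutropenic (cyclophosphamide) female BALB/c mice were infected with S. aureus in 3% mucin by aspiration. At 6 h they received single sc doses of prodrug (1.0–25.0 mg/kg, in sterile water). Plasma was sampled at 0.25–4 h (6 mice per time point) and BAL at 0.25–4 h. Samples were citrate-stabilized and assayed by HPLC (LOQ 0.01 mg/liter), with urea correction for ELF. AUCs came from a 9,999-subject simulation.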

Staphylococcus aureus [17] = assay: Antibacterial activity against methicillin-susceptible Staphylococcus aureus clinical isolates; format: functional
Procedure, shortened: as §1

[18] = AUC in epithelial lining fluid of healthy human at 500 mg, iv administered as 2-h infusion every 8 h; conditions: in vivo
[19] = AUC in plasma of mouse; format: ADME, cell-free
Procedure, shortened: as §2

SMILES: Nc1nc(/C(=N/O)C(=O)N[C@@H]2C(=O)N3C(C(=O)O)=C(/C=C4\CCN([C@@H]5CCNC5)C4=O)CS[C@H]23)ns1 [CEFTOBIPROLE]
- AUC [1]: 98700 ng·h/mL
- concentration at 6 h [2]: 4580 ng/mL
- concentration at 6 h [3]: 6910 ng/mL
- MIC (Staphylococcus aureus [4]): 0.5 µg/mL (≈ 0.935 µM)
- Vd (Homo sapiens): 2.849 L
- fraction unbound [5]: 0.81
- concentration at 8 h [6]: 3650 ng/mL
- concentration at 2.5 h [7]: 2550 ng/mL
- concentration at 4 h [8]: 2000 ng/mL
- concentration at 2.5 h [9]: 17700 ng/mL
- MIC (Staphylococcus aureus [10]): 1 µg/mL (≈ 1.87 µM)
- concentration at 4 h [11]: 12800 ng/mL
- fraction unbound [12]: 0.81
- CL/F [13]: 86 mL/min
- concentration at 8 h [14]: 1510 ng/mL
- Vd [15]: 39.1 L
- AUC [16]: 46000 ng·h/mL
- MIC (Staphylococcus aureus [17]): 0.25 µg/mL (≈ 0.468 µM)
- AUC [18]: 25200 ng·h/mL
- AUC [19]: 68800 ng·h/mL
